The record followed here is ChEMBL document CHEMBL4017500 (J Med Chem, 2017).

The subject of experiment [1] is Bacteria. The experiment is described as follows: Binding affinity to bacterial NDM-1 expressed in Escherichia coli BL21(DE3) assessed as Zn2+ stripping up to 128 uM after 30 mins by equilibrium dialysis method. In short, it runs like this:
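NDM-1 (8 μM final) in 50 mM HEPES pH 7.5 mixed with compound at 0–128 μM for 30 min. Then dialyzed 4 h against metal-free 50 mM HEPES pH 7.5. Residual Zn(II) measured by ICP-AES at 213.856 nm.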

Experiment [2] concerns Bacteria. The experiment can be described thus: Binding affinity to bacterial CoCoNDM-1 expressed in Escherichia coli BL21(DE3) assessed as CoCoNDM-1-compound ternary complex formation at 1 to 2 equiv after 30 mins by UV-Visible spectroscopic method. The method, boiled down: (§1)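 Apo-NDM-1 at 300 μM in 50 mM HEPES, 150 mM NaCl, pH 6.8, loaded with 2 molar equiv CoCl2. […] Absorbance read 300–700 nm at 25 °C as difference spectra against buffer blank, normalized at 700 nm.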

The test system of experiment [3] is Bacteria. The experiment can be described thus: Binding affinity to bacterial CoCoNDM-1 expressed in Escherichia coli BL21(DE3) assessed as CoCoNDM-1-compound ternary complex formation at 1 equiv by 1H […] spectroscopic method.
A short description of experiment [4]: Fluorescence quenching activity assessed as reduction in tryptophan fluorescence up to 32 uM after 30 mins by luminescence spectrometric method. In short, it runs like this: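 NDM-1 (2 μM final) in 50 mM HEPES pH 7.5 with compound at 4–32 μM for 30 min. Excitation 280 nm, emission scanned 300–400 nm, intensity taken at 348 nm. Scaled with buffer as 0% and inhibitor-free enzyme as 100%. Free L-tryptophan (2 μM) run as control.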

Experiment [5] has as its system Bacteria. The experiment is described as follows: Binding affinity to bacterial CoCoNDM-1 expressed in Escherichia coli BL21(DE3) assessed as CoCoNDM-1-compound ternary complex formation at 3 to 5 equiv by 1H NMR spectroscopic method. The method, boiled down:
(§2)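 Apo-NDM-1 concentrated to ~1 mM and loaded with 2 equiv CoCl2. Samples in 50 mM HEPES, 150 mM NaCl, 10% D2O, pH 6.8. Compounds from 50–100 mM DMSO stocks titrated in ~5 μL aliquots. 1H spectra recorded at 292 K, 300.16 MHz.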

Experiment [6] deals with Bacteria. The experiment can be described thus: Binding affinity to bacterial NDM-1 expressed in Escherichia coli BL21(DE3) assessed as increase in intrinsic tryptophan fluorescence up to 32 uM after 30 mins by luminescence spectrometric method relative to control. In short, it runs like this:
(§3)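 NDM-1 at 2 μM final in 50 mM HEPES pH 7.5 mixed with compound at 4–32 μM, incubated 30 min. Emission scanned 300–400 nm with excitation at 280 nm. Relative tryptophan fluorescence read at 348 nm, with buffer set to 0% and inhibitor-free NDM-1 to 100%. Control run with 2 μM L-tryptophan in place of enzyme.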

In experiment [7] the target is Metallo-beta-lactamase type 2 (Serratia marcescens) (UniProt P52699). The experiment can be described thus: Inhibition of Serratia marcescens IMP1 expressed in Escherichia coli BL21(DE3) at 50 uM using chromacef as substrate preincubated for 10 mins followed by substrate addition measured after 20 mins by HTS assay relative to control. The method, boiled down: (§4)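 Colorimetric chromacef screen, final 50 mM HEPES, 2 mM CHAPS, pH 7.0. Substrate added at 3 μM (NDM-1, ~3×KM), 7.2 μM (IMP-1) or 16 μM (VIM-2). […] Percent inhibition calculated.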
Sequence of Metallo-beta-lactamase type 2 (Serratia marcescens) (P52699 19-246 limits assumed): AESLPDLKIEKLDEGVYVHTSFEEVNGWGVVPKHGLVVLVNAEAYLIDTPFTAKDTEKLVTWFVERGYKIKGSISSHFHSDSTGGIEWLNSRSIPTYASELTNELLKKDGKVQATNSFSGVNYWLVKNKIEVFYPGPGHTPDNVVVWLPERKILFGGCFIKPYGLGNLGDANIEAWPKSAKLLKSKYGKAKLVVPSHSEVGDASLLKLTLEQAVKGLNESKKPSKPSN

Experiment [8] deals with Beta-lactamase VIM-2 (Pseudomonas aeruginosa) (UniProt Q9K2N0). The experiment can be described thus: Inhibition of Pseudomonas aeruginosa VIM2 expressed in Escherichia coli BL21(DE3) at 50 uM using chromacef as substrate preincubated for 10 mins followed by substrate addition measured after 20 mins by HTS assay relative to control. The method, boiled down: as §4
Experiment [9] concerns Bacteria. The experiment is described as follows: Inhibition of bacterial MBP-fused NDM1 expressed in Escherichia coli BL21(DE3) at 50 uM using chromacef as substrate preincubated for 10 mins followed by substrate addition measured after 20 mins by HTS assay relative to control. The method, boiled down:
as §4

Experiment [10] in a line: Inhibition of bacterial MBP-fused NDM1 expressed in Escherichia coli BL21(DE3) ausing chromacef as substrate preincubated for 20 mins followed by substrate addition measured after 0.3 mins. Also on record: species or system Bacteria. In short, it runs like this:
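Preincubated 20 min, then 3 μM substrate (~3×KM) added. A442 followed ~0.3 min at 25 °C. Activity scaled to uninhibited (100%) and no-enzyme (0%) controls, fitted to a Hill-type equation.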

Experiment [11] can be described thus: Inhibition of bacterial MBP-fused NDM1 expressed in Escherichia coli BL21(DE3) ausing fluorocillin as substrate preincubated for 20 mins followed by substrate addition measured at 1 sec time interval for 25 mins by fluorescence assay. Also on record: species or system Bacteria. In short, it runs like this:
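NDM-1 pre-incubated 20 min with inhibitor (final 100 μM to 1 nM) in 50 mM HEPES pH 7.0 with 2 mM CHAPS. Reaction started with fluorocillin (final 87 nM, below KM), NDM-1 final 25 pM. Fluorescence read at λex/em 495/525 nm, 10 reads over ~25 min.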

The subject of experiment [12] is Bacteria. The experiment can be described thus: Inhibition of bacterial MBP-fused NDM1 expressed in Escherichia coli BL21(DE3) ausing fluorocillin as substrate preincubated for 20 mins followed by substrate addition measured at 1 sec time interval for 25 mins in presence of ZnSO4 by fluorescence assay.
Experiment [13] deals with Bacteria. The experiment is described as follows: Binding affinity to bacterial CoCoNDM-1 expressed in Escherichia coli BL21(DE3) assessed as metal stripping at 1 to 2 equiv after 30 mins by UV-Visible spectroscopic method. In short, it runs like this: as §1
Experiment [14] can be described thus: Metal chelating activity assessed as Co2+-compound complex formation at 1 equiv by 1H NMR spectroscopic method. Type of experiment: functional. The method, boiled down: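 Apo-NDM-1 concentrated to ~1 mM and given 2 equivalents of CoCl2, in 50 mM HEPES, 150 mM NaCl, 10% D2O, pH 6.8. Compounds, from DMSO stocks of 50–100 mM, titrated in. 1H NMR spectra recorded at 292 K at 300.16 MHz.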

Experiment [15] deals with Bacteria. The experiment is described as follows: Binding affinity to bacterial CoCoNDM-1 expressed in Escherichia coli BL21(DE3) assessed as metal stripping at 1 to 2 equiv by 1H NMR spectroscopic method. In short, it runs like this: as §2
Experiment [16] relates to Bacteria. The experiment can be described thus: Binding affinity to bacterial NDM-1 expressed in Escherichia coli BL21(DE3) assessed as intrinsic tryptophan fluorescence quenching up to 32 uM after 30 mins by luminescence spectrometric method relative to control. The method, boiled down:
as §3

For experiment [17], the target named is Beta-lactamase VIM-2 (Pseudomonas aeruginosa, UniProt Q9K2N0). The experiment can be described thus: Inhibition of Pseudomonas aeruginosa VIM2 expressed in Escherichia coli BL21(DE3) using fluorocillin as substrate preincubated for 10 mins followed by substrate addition measured after 20 mins by HTS assay.
Experiment [18] in a line: Inhibition of bacterial NDM1. Details: species or system Bacteria. The method, boiled down: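 Chromogenic NDM-1 assay: enzyme (3 nM) pre-incubated 20 min with ~20 inhibitor concentrations in 50 mM HEPES, 1% DMSO, pH 7.0. Chromacef substrate 3 μM (~3×KM). Absorbance at 442 nm followed ~0.3 min at 25 °C.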

Calls of active or inactive are those of the source. The calls are words filed in the database; no cut-off is given here.

As to `C[C@H](CS)C(=O)N1CCC[C@H]1C(=O)O`, the result in [1] and in experiment [4] was inactive. In addition, the outcome in experiment [2], in experiment [3] and in experiment [5] was Active. Also, the Activity in experiment [6] stood at 10%.
Regarding `Oc1ccc[nH]c1=S`, the inhibition in [7], in [8] and in [9] was over 60% throughout.
Take `O=C(O)c1cccc(C(=O)O)n1` [DIPICOLINIC ACID]: the result in experiment [1], in experiment [3], in [13], in experiment [14] and in [15] was Active. The figures for the IC50 in experiment [10], in [11] and in [17] were 520 nM, 410 nM and 1660 nM, respectively. For the same compound, in [12], the inhibition result is “inactive”. The inhibition in [7], in experiment [8] and in experiment [9] was over 60% each time. Also, in experiment [16], the Activity was determined as 20%.
As for `N[C@@H](CN[C@@H](CN[C@@H](CC(=O)O)C(=O)O)C(=O)O)C(=O)O`, in experiment [18], the IC50 turned out to be 4000 nM.
With `c1cnc2c(c1)ccc1cccnc12`, the inhibition in experiment [7], in experiment [8] and in experiment [9] was over 60% throughout.
For `c1ccc(C2=NCCS2)nc1`, the inhibition in experiment [7], in [8] and in experiment [9] was over 60% throughout.
`O=C(O)c1ccc2cccc(O)c2n1`: the inhibition in experiment [7], in experiment [8] and in [9] was over 60% in each case.
For the compound `NCCNCc1ccc(C(=O)N[C@H]2Cc3cccc(C(=O)O)c3O[B-]2(O)O)cc1`, in [18], the IC50 is 4 nM.
Take `O=C(O)CN(CCN(CC(=O)O)CC(=O)O)CC(=O)O`: the result in experiment [1], in [13] and in experiment [15] was Active. Further, the outcome in experiment [4] was inactive. In experiment [16], the Activity was under 10%.
Take `O=C(Cc1ccccc1)Nc1cccc(-c2cc(C(=O)O)nc(C(=O)O)c2)c1`: the IC50 came out at 860 nM in experiment [10] and 590 nM in experiment [11].
As for `Oc1c(I)cc(Cl)c2cccnc12`, the inhibition in [7], in [8] and in experiment [9] was over 60% in each case.
